Laboratory results from ChEMBL document CHEMBL2169869, “Assay and inhibition of diacylglycerol lipase activity” (Bioorg Med Chem Lett, 2012).

What was measured:
[1] = target: T1, Diacylglycerol lipase-alpha (Homo sapiens) (UniProt Q9Y4D2); assay: Inhibition of human DAGLalpha expressed in HEK293T cell membrane using [14C]SAG substrate at 10 uM in presence of 0.015% Triton X-100 by scintillation counting based radio-TLC assay; assay type: cell membranes; conditions: HEK-293T
T1 sequence (whole entry): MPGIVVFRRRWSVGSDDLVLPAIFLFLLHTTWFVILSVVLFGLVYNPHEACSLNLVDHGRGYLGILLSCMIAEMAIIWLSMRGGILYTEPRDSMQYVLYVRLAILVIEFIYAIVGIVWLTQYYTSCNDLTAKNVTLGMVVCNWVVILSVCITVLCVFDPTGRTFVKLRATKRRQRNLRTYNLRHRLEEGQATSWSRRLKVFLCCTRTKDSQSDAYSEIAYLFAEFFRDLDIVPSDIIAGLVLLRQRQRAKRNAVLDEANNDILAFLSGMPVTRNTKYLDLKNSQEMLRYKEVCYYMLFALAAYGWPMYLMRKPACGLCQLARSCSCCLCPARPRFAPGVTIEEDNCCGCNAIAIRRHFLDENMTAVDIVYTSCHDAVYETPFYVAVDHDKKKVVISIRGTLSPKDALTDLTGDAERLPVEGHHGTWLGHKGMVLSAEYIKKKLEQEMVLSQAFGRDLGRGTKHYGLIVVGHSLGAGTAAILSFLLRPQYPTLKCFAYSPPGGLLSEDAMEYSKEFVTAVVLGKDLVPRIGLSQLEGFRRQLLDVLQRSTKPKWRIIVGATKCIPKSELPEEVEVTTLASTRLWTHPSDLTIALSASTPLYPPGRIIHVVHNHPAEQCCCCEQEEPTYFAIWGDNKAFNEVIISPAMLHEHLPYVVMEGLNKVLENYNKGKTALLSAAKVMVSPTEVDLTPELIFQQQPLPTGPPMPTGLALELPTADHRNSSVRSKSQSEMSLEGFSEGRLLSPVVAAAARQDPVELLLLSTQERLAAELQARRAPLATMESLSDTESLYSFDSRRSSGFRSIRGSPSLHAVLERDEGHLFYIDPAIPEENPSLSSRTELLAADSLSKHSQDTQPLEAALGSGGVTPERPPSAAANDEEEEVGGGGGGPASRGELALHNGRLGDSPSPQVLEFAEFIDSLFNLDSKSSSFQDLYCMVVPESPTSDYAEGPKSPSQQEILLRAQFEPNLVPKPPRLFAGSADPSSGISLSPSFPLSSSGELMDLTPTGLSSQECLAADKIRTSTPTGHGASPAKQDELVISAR
Summary of the method: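 Sonicated HEK293T protein (100 μg) in 50 mM Tris pH 7.4 with 10 mM CaCl2. Inhibitor in DMSO (10% DMSO standard) preincubated 15 min at 37 °C. [14C]SAG was added to 20 μM final for 20 min at 37 °C, with Triton X-100 where the line states it. Quenched with 2:1 CHCl3/MeOH. Silica TLC in CHCl3/MeOH/NH4OH 86:14:0.75, then 12 h phosphorimaging. Activity = (2-AG+AA)/(2-AG+AA+SAG). Background-subtracted; n=1–2.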

[2] = target: T2, Fatty-acid amide hydrolase 1 (Rattus norvegicus, UniProt P97612); assay: Inhibition of rat histidine tagged FAAH expressed in Escherichia coli by coumarin ester substrate fluorescence assay
T2 sequence (P97612 whole entry): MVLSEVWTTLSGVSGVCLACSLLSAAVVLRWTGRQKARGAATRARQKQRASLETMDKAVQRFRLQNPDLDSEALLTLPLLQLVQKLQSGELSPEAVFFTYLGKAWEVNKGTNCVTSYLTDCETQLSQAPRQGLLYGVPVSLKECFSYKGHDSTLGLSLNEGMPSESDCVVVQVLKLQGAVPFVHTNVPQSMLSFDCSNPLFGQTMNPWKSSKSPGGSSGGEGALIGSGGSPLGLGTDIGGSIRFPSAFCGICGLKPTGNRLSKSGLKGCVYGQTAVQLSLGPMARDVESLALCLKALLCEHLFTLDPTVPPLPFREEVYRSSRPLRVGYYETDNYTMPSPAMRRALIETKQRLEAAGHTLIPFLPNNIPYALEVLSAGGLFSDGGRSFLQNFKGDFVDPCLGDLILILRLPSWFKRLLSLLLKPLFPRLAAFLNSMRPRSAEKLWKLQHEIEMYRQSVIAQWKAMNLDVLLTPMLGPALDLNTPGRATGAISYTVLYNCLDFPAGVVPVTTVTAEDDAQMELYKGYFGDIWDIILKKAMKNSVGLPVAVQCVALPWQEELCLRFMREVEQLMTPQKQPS

How did the inhibition [1] turn out when O=C(Oc1ccc([N+](=O)[O-])cc1)N1CCC(C(O)(c2ccc3c(c2)OCO3)c2ccc3c(c2)OCO3)CC1 was run?
Its inhibition is 37%.

And the IC50 [2]?
The IC50 was 974 nM.
